Compound activity as filed in PubChem.
PKD1 inh – blocks activity of human protein kinase D1; PKD1 kinase fluorescence polarization assay; Q15139; inhibition, % (test concentration not listed); hit rate 0.056% among 200,000
Target sequence (Q15139 whole entry, looked up): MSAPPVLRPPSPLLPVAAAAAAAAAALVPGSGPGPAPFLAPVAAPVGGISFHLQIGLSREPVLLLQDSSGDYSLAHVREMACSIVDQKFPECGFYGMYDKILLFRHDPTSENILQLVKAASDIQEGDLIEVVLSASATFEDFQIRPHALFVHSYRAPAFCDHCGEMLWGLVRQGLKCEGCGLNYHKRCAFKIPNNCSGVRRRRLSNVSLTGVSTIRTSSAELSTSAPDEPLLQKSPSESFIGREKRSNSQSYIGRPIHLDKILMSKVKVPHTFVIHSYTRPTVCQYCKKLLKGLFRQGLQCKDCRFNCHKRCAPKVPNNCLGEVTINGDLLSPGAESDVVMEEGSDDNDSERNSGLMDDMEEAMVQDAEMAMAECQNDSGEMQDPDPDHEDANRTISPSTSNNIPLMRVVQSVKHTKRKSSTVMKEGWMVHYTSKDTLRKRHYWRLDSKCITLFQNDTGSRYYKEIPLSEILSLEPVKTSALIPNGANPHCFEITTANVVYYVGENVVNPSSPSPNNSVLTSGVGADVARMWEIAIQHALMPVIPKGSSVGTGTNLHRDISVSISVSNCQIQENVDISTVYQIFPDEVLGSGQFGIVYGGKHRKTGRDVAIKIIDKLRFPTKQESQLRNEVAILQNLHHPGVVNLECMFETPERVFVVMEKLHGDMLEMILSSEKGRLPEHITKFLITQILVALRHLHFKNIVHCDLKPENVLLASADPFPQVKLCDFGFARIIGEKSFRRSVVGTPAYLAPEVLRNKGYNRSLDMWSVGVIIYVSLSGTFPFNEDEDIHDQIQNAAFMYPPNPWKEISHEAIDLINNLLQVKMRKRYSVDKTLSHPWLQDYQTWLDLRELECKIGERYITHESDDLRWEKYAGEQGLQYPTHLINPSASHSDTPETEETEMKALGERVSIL
Wee1 degr inh – human Wee1 degradation inhibition, primary screen; P30291; HeLa Luc-Wee1K328M stability, luciferase luminescence; 100% = proteasome inhibitor MG132 effect; reporter increase, % at 5 µM; hit rate 1.2% among 220,000; AID 1321;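 active = activation above the mean of all tested compounds plus 3 SD, set per screening run, cut at about 8.8% in these data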;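 note: cells exposed to compound for 20 h before luminescence read; 0% = DMSO alone and 100% = MG132 at 30 µM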
L major viab – inhibitors of Leishmania major promastigote growth; Leishmania major promastigotes, resazurin fluorescence viability; inhibition, % at 10 µM; hit rate 9% among 200,000; AID 1063;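 note: promastigotes grown with compound for 44 hours at 28 °C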
CHOP inh – inhibitors of CHOP induction in ER stress response; hit rate 3.8% among 220,000; AID 2732; CHO-K1 CHOP-promoter luciferase, tunicamycin-induced, 15-18 h; inhibition, % at 10 µM;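 active = compounds that reduced the stress-induced luciferase reporter signal by more than about 70% of percent inhibition, limit read from the data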;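 note: 0% = tunicamycin plus vehicle and 100% = wells without tunicamycin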
Arbovirus anti – arbovirus infection inhibition; inhibition, % at 10 µM; arbovirus infection cell-based antiviral screen; hit rate 0.37% among 200,000; in the data active = inhibition above about 30%
Rad51 HR inh – Rad51 (human) homologous recombination inhibition. Q06609. hRad51 DNA strand exchange, fluorescence dequenching. inhibition, % at 10 µM. hit rate 0.085% among 200,000. AID 1385;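 active = inhibition above 40% at the single screening dose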;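 note: 0% = DMSO control wells and 100% = blanks with heterologous ssDNA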
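Test system: preformed human Rad51 ssDNA filaments. Compound dosing: single dose, 10 µM final compound. Incubation: filaments 15 min 37 °C, then compound 30 min. Technique: FRET fluorescence dequenching, excitation 485 nm, emission 520 nm. Read-out basis: percent inhibition from fluorescence, normalised to plate control and blank means. Benchmarks: plate controls and plate blanks.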
Numbers without * were called inactive; . = not tested or not shown. Shown are actives, neighbours in structure and some others; about 12% of the full set was active somewhere. Cut-off read from the data, not from the text of the source, unless noted: active = inhibition above about 50%; inactive = the rest.

SMILES	PKD1 inh	Wee1 degr inh	L major viab	CHOP inh	Arbovirus anti	Rad51 HR inh
COc1ccccc1N1CCN(C(=O)c2coc(=O)c(Br)c2)CC1	.	-2	.	-6	.	-8
COc1ccc(OC)c(NC(=O)Nc2cc(C(=O)O)ccc2C)c1	-2	-1	-8	-3	8	.
COc1ccc(OCCOCCN2CCc3ccccc3C2)cc1	5	4	93*	0	-7	-6
S=C(NCCSCc1ccc(Cl)cc1Cl)Nc1ccccc1	-1	0	84*	81*	-30	-3
O=C(O)CCC(=O)c1ccc2c(c1)CCCC2	-8	15*	-4	-19	-1	9
CCCC1S/C(=N/N=C/c2ccco2)NC1=O (stereo not drawn)	-7	3	-7	17	15	2
O=S(=O)(NC1CCCCC1Oc1ccccc1)c1ccc(Cl)cc1 (stereo not drawn)	-6	-2	75*	60	-8	0
O=C(N/N=C/c1ccc(OCC(=O)N2CCCCC2)cc1)c1ccccc1O	6	-2	-6	2	-11	-1
Cc1[nH]c2ccccc2c1C(=O)CSc1nc2cc(S(=O)(=O)N3CCCCC3)ccc2o1	0	-1	55*	49	12	8
Cc1[nH]c2ccccc2c1C(=O)COC(=O)c1ccc([N+](=O)[O-])s1	-1	-2	100*	-95	-21	-8
C=CCn1c(=O)/c(=C2/Sc3ccccc3N2CC)s/c1=C1/C(=O)NN=C1C	0	-2	97*	7	15	-40
COc1cccc(-c2nc3sc4c(c3c(=O)[nH]2)CCCCC4)c1	-9	5	-8	32	-9	-5
CCN1CCN(c2ncc3c(n2)CC(c2ccc(OC)c(OC)c2)CC3=O)CC1 (stereo not drawn)	5	6	99*	63	-21	-5
COC(=O)c1cc2c(ccn2-c2ccc(F)cc2)n1Cc1ccc(OC)cc1	-14	0	99*	6	5	-3
CCc1ccc(C(C)NC(=O)C2(C)CC2(Br)Br)cc1 (stereo not drawn)	-5	-1	54*	16	0	.
COc1cc2c(cc1NC(=O)Nc1ccc(C)cc1)oc1ccccc12	6	3	98*	59	-13	-4
CSc1ccccc1NC(=S)NC1CCCCC1	2	-2	28	-26	2	-7
O=C(Nc1ccc(Cl)cc1)N1CCCN(Cc2ccccc2F)C1	8	-2	57*	22	-30	.
O=P(c1ccccc1)(c1ccccc1)N(c1ccccc1)c1ccccc1	-7	-2	65*	57	-8	-5
Cc1ccc(S(=O)(=O)NC(C)(C)CN2CCC(Cc3ccccc3)CC2)cc1	.	0	.	3	.	-13
O=C1/C(=C/C=C/c2ccccc2)Oc2c1ccc(O)c2CN1CCN(CCO)CC1	.	-2	.	0	.	.
COc1ccc(-c2[nH]ncc2C=O)cc1	4	-3	-6	-6	-8	16
CC(C)c1ccc(CNCc2ccccc2)cc1	-14	0	80*	20	-2	1
CCOC(=O)C1CCCN(c2cc(=O)n(C3CCCCC3)c(=O)[nH]2)C1 (stereo not drawn)	-7	-1	2	8	1	-1
CCOc1ccc(CCNC(=O)c2cccc(C#N)c2)cc1OCC	-5	-1	0	-4	14	8
SMILES	PKD1 inh	Wee1 degr inh	L major viab	CHOP inh	Arbovirus anti	Rad51 HR inh
COc1cc2c3c(c1)C1(C(=O)N3C(C)(C)C=C2C)C(C#N)=C(N)Oc2cc(O)ccc21 (stereo not drawn)	-1	-1	67*	10	10	5
O=C(Nc1nc2ccccc2n1CCN1CCOCC1)c1cn(-c2ccccc2)nc1-c1ccccc1	-4	0	96*	34	-38	.
Cc1noc(C)c1C(=O)N1CCC(C(=O)c2ccc(F)cc2F)CC1	.	1	.	14	.	18
COc1ccc(C(=O)N/N=C/c2c(CO)cnc(C)c2O)cc1	-4	-4	17	38	-2	9
CN1CCN(C(=O)C23CC4CC(C2)CC(c2ccccc2)(C4)C3)CC1	6	0	18	-4	-17	.
CCC(=O)Nc1nnc(-c2ccc(Cl)s2)o1	0	9.3*	21	-15	5	23
